Assay results as given in ChEMBL document CHEMBL1921740, “Pyrrolamide DNA gyrase inhibitors: optimization of antibacterial activity and efficacy” (Bioorg Med Chem Lett, 2011).
pIC50: −log10 of the molar value. Values after ≈ are worked out from the molar mass of the structure shown.

Columns and labels:
DNA gyrase subunit B = DNA gyrase subunit B (Staphylococcus aureus, UniProt P0A0K8); experiment: Inhibition of ATPase activity of recombinant Staphylococcus aureus DNA gyrase B hybrid tetramer enzyme reconstituted from Escherichia coli GyrA by ammonium molybdate/malachite green phosphate assay
Procedure, shortened: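 GyrB ATPase activity of a hybrid tetramer reconstituted in vitro from recombinant S. aureus protein. Released phosphate detected with ammonium molybdate/malachite green. Test compound assayed across a range of concentrations.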

Streptococcus pneumoniae [1] = experiment: Antibacterial activity against Streptococcus pneumoniae ARC548; assay type: functional
Staphylococcus aureus [2] = experiment: Antibacterial activity against Staphylococcus aureus ARC516; assay type: functional
Staphylococcus aureus [3] = experiment: Antibacterial activity against methicillin-resistant, quinolone-resistant Staphylococcus aureus ARC517; assay type: functional
Moraxella catarrhalis = experiment: Antibacterial activity against Moraxella catarrhalis ARC445; assay type: functional
Enterococcus faecium = experiment: Antibacterial activity against Enterococcus faecium ARC073; assay type: functional
Haemophilus influenzae = experiment: Antibacterial activity against Haemophilus influenzae ARC446; assay type: functional
Escherichia coli [4] = experiment: Antibacterial activity against Escherichia coli ARC523; assay type: functional
Escherichia coli [5] = experiment: Antibacterial activity against TolC-deficient Escherichia coli ARC524; assay type: functional
Streptococcus pneumoniae [6] = experiment: Antibacterial activity against Streptococcus pneumoniae ARC548 infected in po dosed CD1 mouse lung infection pneumonia model assessed as reduction in viable bacterial counts administered 18 hrs after post infection measured after 24 hrs; assay type: functional
Procedure, shortened: (§1)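 Mice infected in the lung with S. pneumoniae received oral doses of drug or vehicle starting 18 h post-infection, at 40, 60 or 80 mg/kg, with a pre-treatment control group. Lungs were taken 24 h after treatment began, and homogenates were serially diluted and plated for viable counts. Results are reported as group mean log CFU/lung ± standard error.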

Streptococcus pneumoniae [7] = experiment: Antibacterial activity against Streptococcus pneumoniae ARC548 infected in po dosed CD1 mouse lung infection pneumonia model assessed as dose required to maximum effect on reduction of viable bacterial counts administered 18 hrs after post infection measured after 24 hrs; assay type: functional; procedure, shortened: as §1
[8] = Streptococcus pneumoniae, ARC548, read-out: MIC
[9] = Staphylococcus aureus, ARC516, read-out: MIC
[10] = Staphylococcus aureus, ARC517, read-out: MIC
[11] = Moraxella catarrhalis, ARC445, read-out: MIC
[12] = Enterococcus faecium, ARC073, read-out: MIC
[13] = Haemophilus influenzae, ARC446, read-out: MIC
[14] = Escherichia coli, ARC524, read-out: MIC

Sequence of DNA gyrase subunit B (P0A0K8 whole entry): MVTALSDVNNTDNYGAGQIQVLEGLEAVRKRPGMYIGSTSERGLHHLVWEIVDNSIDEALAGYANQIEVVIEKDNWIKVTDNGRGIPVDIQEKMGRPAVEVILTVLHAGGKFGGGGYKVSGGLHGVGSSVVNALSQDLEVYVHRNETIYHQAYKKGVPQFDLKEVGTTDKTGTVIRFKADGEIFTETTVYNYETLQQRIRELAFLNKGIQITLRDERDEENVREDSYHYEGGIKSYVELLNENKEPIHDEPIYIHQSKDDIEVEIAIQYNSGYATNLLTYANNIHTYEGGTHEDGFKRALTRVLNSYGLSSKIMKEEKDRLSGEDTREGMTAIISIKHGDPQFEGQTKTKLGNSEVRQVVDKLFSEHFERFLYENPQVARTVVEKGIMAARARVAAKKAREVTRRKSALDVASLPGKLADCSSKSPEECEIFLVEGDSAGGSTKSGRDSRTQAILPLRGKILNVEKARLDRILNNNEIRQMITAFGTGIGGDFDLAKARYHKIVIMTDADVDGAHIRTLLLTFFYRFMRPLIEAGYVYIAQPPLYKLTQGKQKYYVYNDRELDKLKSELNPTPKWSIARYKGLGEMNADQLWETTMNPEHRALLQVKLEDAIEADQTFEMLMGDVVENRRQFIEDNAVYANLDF

SMILES	pIC50 (DNA gyrase subunit B)	MIC (Streptococcus pneumoniae [1]; [8])	MIC (Staphylococcus aureus [2]; [9])	MIC (Staphylococcus aureus [3]; [10])	MIC (Moraxella catarrhalis; [11])	MIC (Enterococcus faecium; [12])	MIC (Haemophilus influenzae; [13])	MIC (Escherichia coli [4])	MIC (Escherichia coli [5]; [14])	MIC (Streptococcus pneumoniae [1])	MIC (Staphylococcus aureus [2])	MIC (Staphylococcus aureus [3])	MIC (Moraxella catarrhalis)	MIC (Enterococcus faecium)	MIC (Haemophilus influenzae)	MIC (Escherichia coli [5])	Activity (Streptococcus pneumoniae [6])	ED50 (Streptococcus pneumoniae [6])	Activity (Streptococcus pneumoniae [7])
Cc1[nH]c(C(=O)NC2CCN(c3ncc(C(=O)O)s3)CC2)c(Cl)c1Cl	7.70	0.5 µg/mL (≈ 1.24 µM)	8 µg/mL (≈ 19.8 µM)	8 µg/mL (≈ 19.8 µM)	0.5 µg/mL (≈ 1.24 µM)	2 µg/mL (≈ 4.96 µM)	2 µg/mL (≈ 4.96 µM)	> 64 µg/mL	0.25 µg/mL (≈ 0.62 µM)										
CONC(=O)c1cnc(N2CCC(NC(=O)c3[nH]c(C)c(Cl)c3Cl)CC2)s1	7.30	1 µg/mL (≈ 2.31 µM)	8 µg/mL (≈ 18.5 µM)	8 µg/mL (≈ 18.5 µM)	1 µg/mL (≈ 2.31 µM)	8 µg/mL (≈ 18.5 µM)	16 µg/mL (≈ 37 µM)	> 64 µg/mL	0.25 µg/mL (≈ 0.578 µM)										
Cc1[nH]c(C(=O)N[C@H]2CCN(c3ncc(C(=O)O)s3)C[C@H]2F)c(Cl)c1Cl	7.46									2 µg/mL (≈ 4.75 µM)	16 µg/mL (≈ 38 µM)	32 µg/mL (≈ 76 µM)	1 µg/mL (≈ 2.37 µM)	4 µg/mL (≈ 9.49 µM)	4 µg/mL (≈ 9.49 µM)	0.5 µg/mL (≈ 1.19 µM)			
Cc1[nH]c(C(=O)NC2CCN(c3cc(C(N)=O)cc(Cl)n3)CC2)cc1Cl	6.96	4 µg/mL (≈ 10.1 µM)	> 32 µg/mL	32 µg/mL (≈ 80.8 µM)		> 32 µg/mL	> 64 µg/mL	> 64 µg/mL	8 µg/mL (≈ 20.2 µM)										
Cc1[nH]c(C(=O)NC2CCN(c3cc(C(=O)O)cc(Cl)n3)CC2)c(Cl)c1Cl	8.00	0.5 µg/mL (≈ 1.16 µM)	2 µg/mL (≈ 4.63 µM)	2 µg/mL (≈ 4.63 µM)	0.13 µg/mL (≈ 0.301 µM)	1 µg/mL (≈ 2.32 µM)	4 µg/mL (≈ 9.27 µM)	> 64 µg/mL	0.25 µg/mL (≈ 0.579 µM)										
Cc1[nH]c(C(=O)NC2CCN(c3cc(C(N)=O)cc(Cl)n3)CC2)cc1C#N	6.82	4 µg/mL (≈ 10.3 µM)		> 64 µg/mL			> 64 µg/mL												
Cc1[nH]c(C(=O)NC2CCN(c3nnco3)CC2)c(Cl)c1Cl	6.64	4 µg/mL (≈ 11.6 µM)	32 µg/mL (≈ 93 µM)	32 µg/mL (≈ 93 µM)	4 µg/mL (≈ 11.6 µM)	32 µg/mL (≈ 93 µM)	64 µg/mL (≈ 186 µM)	> 64 µg/mL	4 µg/mL (≈ 11.6 µM)										
Cc1[nH]c(C(=O)N[C@@H]2CCN(c3ncc(C(=O)O)s3)C[C@@H]2F)c(Cl)c1Cl		0.06 µg/mL (≈ 0.142 µM)	2 µg/mL (≈ 4.75 µM)	2 µg/mL (≈ 4.75 µM)	0.06 µg/mL (≈ 0.142 µM)	0.25 µg/mL (≈ 0.593 µM)	0.25 µg/mL (≈ 0.593 µM)	> 64 µg/mL	0.06 µg/mL (≈ 0.142 µM)								Dose-dependent effect	54 mg/kg	80 mg/kg
Cc1ccc(C(=O)NC2CCN(c3cc(C(N)=O)cc(Cl)n3)CC2)[nH]1	5.16	> 64 µg/mL	> 64 µg/mL	> 64 µg/mL	> 64 µg/mL	> 64 µg/mL	> 64 µg/mL	> 64 µg/mL	> 64 µg/mL										
Cc1[nH]c(C(=O)NC2CCN(C3CN[C@H](C(=O)O)C3)CC2)c(Cl)c1Cl (stereo not given in full)	3.89	> 64 µg/mL	> 64 µg/mL	> 64 µg/mL	> 64 µg/mL	> 64 µg/mL	> 64 µg/mL	> 64 µg/mL	> 64 µg/mL										
Cc1[nH]c(C(=O)N[C@@H]2CCN(c3ncc(C(=O)O)s3)C[C@H]2F)c(Cl)c1Cl (racemic)	6.96	8 µg/mL (≈ 19 µM)	> 64 µg/mL	> 64 µg/mL	16 µg/mL (≈ 38 µM)	32 µg/mL (≈ 76 µM)	64 µg/mL (≈ 152 µM)	> 64 µg/mL	4 µg/mL (≈ 9.49 µM)										
Cc1[nH]c(C(=O)N[C@H]2CCN(c3ncc(C(=O)O)s3)C[C@H]2F)c(Cl)c1Cl (racemic)	> 8.00							> 64 µg/mL		0.13 µg/mL (≈ 0.309 µM)	2 µg/mL (≈ 4.75 µM)	4 µg/mL (≈ 9.49 µM)	<0.06 µg/mL	0.5 µg/mL (≈ 1.19 µM)	0.5 µg/mL (≈ 1.19 µM)	0.13 µg/mL (≈ 0.309 µM)			
Cc1[nH]c(C(=O)NC2CCN(c3cc(C(N)=O)cc(Cl)n3)CC2)cc1Br	7.00	4 µg/mL (≈ 9.08 µM)	32 µg/mL (≈ 72.6 µM)	32 µg/mL (≈ 72.6 µM)	8 µg/mL (≈ 18.2 µM)	> 64 µg/mL	64 µg/mL (≈ 145 µM)	> 64 µg/mL	4 µg/mL (≈ 9.08 µM)										
Cc1[nH]c(C(=O)NC2CCN(c3nc(C(=O)O)cs3)CC2)c(Cl)c1Cl	7.70	0.5 µg/mL (≈ 1.24 µM)	8 µg/mL (≈ 19.8 µM)	8 µg/mL (≈ 19.8 µM)	0.5 µg/mL (≈ 1.24 µM)	4 µg/mL (≈ 9.92 µM)	2 µg/mL (≈ 4.96 µM)	> 64 µg/mL	0.25 µg/mL (≈ 0.62 µM)										
Cc1[nH]c(C(=O)NC2CCN(c3cc(C(N)=O)cc(Cl)n3)CC2)c(Cl)c1Cl	7.52	1 µg/mL (≈ 2.32 µM)	4 µg/mL (≈ 9.29 µM)	4 µg/mL (≈ 9.29 µM)	2 µg/mL (≈ 4.64 µM)	4 µg/mL (≈ 9.29 µM)	> 64 µg/mL	> 64 µg/mL	2 µg/mL (≈ 4.64 µM)										
